Measured values of several laboratories.
Protocols differ between the studies behind these lines.
Sample: plasma

Structure (SMILES)	host	route	dose	notes	AUC(0-inf)
C=C(F)C(=O)N1CCN(c2nc(OC[C@@H]3CCCN3C)nc3c2CCN(c2cccc4cccc(Cl)c24)C3)C[C@@H]1CC#N	human	oral	600 mg	single dose, fasted	37100 ng·h/mL
CO[C@H]1CC[C@H](N2C(=O)CNc3ncc(-c4ccc(C(C)(C)O)nc4)nc32)CC1	human	oral	60 mg	patients	2070 ng·h/mL
O=C(Nc1c(Cl)cncc1Cl)c1ccc(OC(F)F)c(OCC2CC2)c1	human	oral	0.375 mg	multiple doses, once daily	81.4 ng·h/mL
CCOc1ccc(Cc2cc([C@@H]3S[C@H](CO)[C@@H](O)[C@H](O)[C@H]3O)c(OC)cc2C)cc1	male human	oral	5 mg	single dose, fasted	2010 ng·h/mL
CC(C)(O)c1ccccc1-c1ccc2[nH]c(/C=C/c3ccc(C(F)(F)F)cc3)nc2c1	male human	oral	30 mg	single dose, fasted	5690 ng·h/mL
CC(C)[C@](O)(c1ccc2cc(OC(F)F)c(OC(F)F)cc2c1)c1c[nH]nn1	female human	oral	450 mg	single dose	31100 ng·h/mL
C[C@@]1(c2cc(NC(=O)c3ccc(C#N)cn3)ccc2F)C=CSC(N)=N1	human	oral	3 mg	single dose	259 ng·h/mL
Cn1cc(-c2ccc(S(=O)(=O)[C@@H]3C[C@@H](C(=O)NC4(C#N)CC4)N(C(=O)C4(C(F)(F)F)CC4)C3)c(C(F)(F)F)c2)cn1	human	oral	100 mg	single dose, fasted, healthy volunteers	10600 ng·h/mL
CCCOc1ccc([C@H]2CNC(=O)N2c2ccc3[nH]cnc3c2)cc1	human	oral	200 mg	fasted, healthy volunteers	2110 ng·h/mL
O=C(/C=C/c1cccc(S(=O)(=O)Nc2ccccc2)c1)NO	human	intravenous	2000 mg/m²	patients	86400 ng·h/mL
COc1ccc(-n2nc(C(N)=O)c3c2C(=O)N(c2ccc(N4CCCCC4=O)cc2)CC3)cc1	male human	oral	25 mg	single dose	3410 ng·h/mL
CCCCC[C@H](O)CC[C@@H]1[C@H]2Cc3cccc(OCC(=O)O)c3C[C@H]2C[C@H]1O	human	inhaled	18 µg	single dose, healthy volunteers	0.34 ng·h/mL
CN(C)CCCNC(=O)/C(=C/CCCCC(=O)NO)COc1cccc2ccccc12	human	intravenous	187.5 mg/m²	single dose	30700 ng·h/mL
Nc1ccc(-c2nc([C@H]3CCc4cc(-c5cc(Cl)ccc5-n5cnnn5)cc(=O)n43)c(F)[nH]2)c(F)n1	human	oral	80 mg	single dose, fed	15900 ng·h/mL
CS(=O)(=O)CCC#N	human	oral	1000 mg	single dose, fasted	930000 ng·h/mL
COc1ccc([C@@H]2CN(C(=O)[C@@H](O)CO)C[C@@]2(C)[C@@H](C)O)cc1OC1CN(c2ccc(C)cn2)C1	human	oral	10 mg	single dose, healthy volunteers	3160 ng·h/mL
CC(C)(Sc1ccncc1-c1ccc(C#N)c2ccccc12)C(=O)O	male human	oral	40 mg	single dose, fasted, healthy volunteers	1270 ng·h/mL
CO[C@H]1/C=C\C=C(/C)C(=O)NC2=CC(=O)C(NCCN(C)C)=C(C[C@@H](C)C[C@H](OC)[C@H](O)[C@@H](C)/C=C(\C)[C@@H]1OC(N)=O)C2=O	human	intravenous	12 mg/m²	patients, infusion	1220 ng·h/mL
CC(C)n1cc(C#N)c2cc(-n3cc(C(=O)O)cn3)ccc21	human	oral	200 mg	single dose, fed	44300 ng·h/mL
CCc1nc2c(C)cc(N3CCN(CC(=O)N4CC(O)C4)CC3)cn2c1N(C)c1nc(-c2ccc(F)cc2)c(C#N)s1	human	oral	1000 mg	fed, healthy volunteers	71400 ng·h/mL
